The values that follow come from ChEMBL document CHEMBL2046332, “Substrate analog studies of the ω-regiospecificity of Mycobacterium tuberculosis cholesterol metabolizing cytochrome P450 enzymes CYP124A1, CYP125A1 and CYP142A1” (Bioorg Med Chem, 2012).

Series [1] has as its system Mycobacterium tuberculosis. In words: Binding affinity to Mycobacterium tuberculosis CYP124A1 assessed as type 1 binding mode at 0.05 to 0.2 uM by UV-visible spectrophotometry. In short, it runs like this:
(§1)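 Spectral titration of each P450 with steroid solubilised in methyl β-cyclodextrin. Ligand-induced low-spin/high-spin shifts were followed in the Soret region and at ~650 nm to assign binding type. Absolute spectra of the P450–steroid complexes were also examined.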

Series [2] has as its target T1, Steroid C26-monooxygenase (Mycobacterium tuberculosis, UniProt P9WPP1).
T1 sequence (P9WPP1 whole entry): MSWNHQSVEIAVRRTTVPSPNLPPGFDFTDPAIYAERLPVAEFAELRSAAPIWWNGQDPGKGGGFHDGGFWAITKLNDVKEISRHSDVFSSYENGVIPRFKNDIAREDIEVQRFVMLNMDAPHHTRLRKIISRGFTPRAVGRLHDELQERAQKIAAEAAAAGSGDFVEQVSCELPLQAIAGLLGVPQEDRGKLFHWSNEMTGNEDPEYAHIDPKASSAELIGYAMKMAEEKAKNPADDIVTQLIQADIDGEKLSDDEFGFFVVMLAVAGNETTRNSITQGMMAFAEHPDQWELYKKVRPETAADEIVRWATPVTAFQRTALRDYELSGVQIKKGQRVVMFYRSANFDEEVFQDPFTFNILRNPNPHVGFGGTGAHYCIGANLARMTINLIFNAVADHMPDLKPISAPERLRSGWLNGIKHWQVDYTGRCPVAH
In words: Binding affinity to Mycobacterium tuberculosis CYP125A1 assessed as type 1 binding mode at 0.05 to 0.2 uM by UV-visible spectrophotometry. In short, it runs like this: as §1

Series [3] concerns Mycobacterium tuberculosis. Nature of the series: Binding affinity to Mycobacterium tuberculosis CYP142A1 assessed as type 1 binding mode at 0.05 to 0.2 uM by UV-visible spectrophotometry. In short, it runs like this:
as §1

Series [4] has as its system Mycobacterium tuberculosis. Nature of the series: Activity of Mycobacterium tuberculosis CYP124A1 assessed as apparent turnover number at 50 uM incubated for 1 hr at 25 degC by GC-MS method. In a few lines: (§2)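 Each P450 (250 nM) was incubated with 50 μM substrate, 5 μg catalase, 50 μg/mL ferredoxin, 0.16 U/mL ferredoxin-NADP+ reductase, and an NADPH-regenerating system (1 mM glucose-6-phosphate, 2.4 U/mL G6P dehydrogenase, 5 mM MgCl2, 800 μM NADP+). Buffer was 50 mM potassium phosphate pH 7.5, 25 °C, 1 h. Quenched with HCl, extracted into hexanes, TMS-derivatised, GC-MS. Controls lacked P450 or NADPH.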

Series [5] addresses T1, Steroid C26-monooxygenase. In words: Activity of Mycobacterium tuberculosis CYP125A1 assessed as apparent turnover number at 50 uM incubated for 1 hr at 25 degC by GC-MS method. In short, it runs like this:
as §2

Series [6] deals with Mycobacterium tuberculosis. Nature of the series: Activity of Mycobacterium tuberculosis CYP142A1 assessed as apparent turnover number at 50 uM incubated for 1 hr at 25 degC by GC-MS method. In short, it runs like this:
as §2

In series [7] the test system is Mycobacterium tuberculosis. In words: Activity of Mycobacterium tuberculosis CYP124A1 assessed as relative apparent turnover number at 50 uM incubated for 1 hr at 25 degC by GC-MS method relative to cholesterol.
Series [8] has as its target T1, Steroid C26-monooxygenase. Nature of the series: Activity of Mycobacterium tuberculosis CYP125A1 assessed as relative apparent turnover number at 50 uM incubated for 1 hr at 25 degC by GC-MS method relative to cholesterol.
Series [9] deals with Mycobacterium tuberculosis. In words: Activity of Mycobacterium tuberculosis CYP142A1 assessed as relative apparent turnover number at 50 uM incubated for 1 hr at 25 degC by GC-MS method relative to cholesterol.
In series [10] the target is T1, Steroid C26-monooxygenase. In words: Binding affinity to Mycobacterium tuberculosis CYP125A1 assessed as type 1a binding mode at > 0.05 to 0.2 uM by UV-visible spectrophotometry. In short, it runs like this:
as §1

Series [11] has as its system Mycobacterium tuberculosis. Nature of the series: Activity of Mycobacterium tuberculosis CYP124A1 assessed as compound oxidation at 50 uM incubated for 1 hr at 25 degC by GC-MS method. In short, it runs like this:
as §2

For series [12], the system named is Mycobacterium tuberculosis. In words: Activity of Mycobacterium tuberculosis CYP142A1 assessed as compound oxidation at 50 uM incubated for 1 hr at 25 degC by GC-MS method. In short, it runs like this:
as §2

SMILES strings stand for the structures. The source made the active and inactive calls. The rule behind the calls is not given here.

With `CCCCC[C@@H](C)[C@H]1CC[C@H]2[C@@H]3CC=C4C[C@@H](O)CC[C@]4(C)[C@H]3CC[C@]12C`, the result in series [1] and in series [3] was Active. Further, the Activity result in series [2] was “Active”; in series [7] it was 48.6%; in series [8], 18%; in series [9], 11.7%. Moreover, the Kcat(app) in series [4] is 0.0117 s⁻¹; in series [5], 0.085 s⁻¹; in series [6], 0.0317 s⁻¹.
Take `CSCCC[C@@H](C)[C@H]1CC[C@H]2[C@@H]3CC=C4C[C@@H](O)CC[C@]4(C)[C@H]3CC[C@]12C`: the result in [1] and in [3] was Active. The outcome in series [10] was Active.
In the case of `C[C@H](CCCBr)[C@H]1CC[C@H]2[C@@H]3CC=C4C[C@@H](O)CC[C@]4(C)[C@H]3CC[C@]12C`, the outcome in series [1] and in series [3] was Active. In addition, the result in [10] was Active.
For `C=C(C)CCC[C@@H](C)[C@H]1CC[C@H]2[C@@H]3CCC4=CC(=O)CC[C@]4(C)[C@H]3CC[C@]12C`, the outcome in series [11] and in series [12] was Active.
Consider `C=CCCC[C@@H](C)[C@H]1CC[C@H]2[C@@H]3CCC4=CC(=O)CC[C@]4(C)[C@H]3CC[C@]12C`, for which the result in series [11] and in series [12] was Active.
With `CC(C)=CCC[C@@H](C)[C@H]1CC[C@@]2(C)C3=C(CC[C@]12C)[C@@]1(C)CCC(=O)C(C)(C)[C@@H]1CC3`, the result in series [11] and in [12] was Active.
Turning to `CC(C)=CCC[C@@H](C)[C@H]1CC[C@H]2[C@@H]3CCC4=CC(=O)CC[C@]4(C)[C@H]3CC[C@]12C`, the result in series [11] and in series [12] was Active.
Turning to `CC(C)CCC[C@@H](C)[C@H]1CC[C@H]2[C@@H]3CC[C@@H]4CC(=O)CC[C@]4(C)[C@H]3CC[C@]12C`, the outcome in series [11] and in series [12] was Active.
Regarding `CCCCC[C@@H](C)[C@H]1CC[C@H]2[C@@H]3CCC4=CC(=O)CC[C@]4(C)[C@H]3CC[C@]12C`, the result in series [11] and in series [12] was Active.
For `CSCCC[C@@H](C)[C@H]1CC[C@H]2[C@@H]3CCC4=CC(=O)CC[C@]4(C)[C@H]3CC[C@]12C`, the outcome in series [11] and in [12] was Active.
For `C[C@H](CCCBr)[C@H]1CC[C@H]2[C@@H]3CCC4=CC(=O)CC[C@]4(C)[C@H]3CC[C@]12C`, the outcome in series [11] and in series [12] was Active.
As for `CCC(C)CCC[C@@H](C)[C@H]1CC[C@H]2[C@@H]3CC=C4C[C@@H](O)CC[C@]4(C)[C@H]3CC[C@]12C` (mixture of isomers), the outcome in series [1] and in [3] was Active. The Activity result in series [2] was “Active”; in series [8], 68.1%; in [9], 58.7%. Also, the “Kcat(app)” value in series [5] is 0.317 s⁻¹; in series [6], 0.163 s⁻¹.
Turning to `CC(Cl)CCC[C@@H](C)[C@H]1CC[C@H]2[C@@H]3CC=C4C[C@@H](O)CC[C@]4(C)[C@H]3CC[C@]12C` (mixture of isomers), the result in series [1] and in [3] was Active. For the same molecule, the Activity entry in [2] was “Active”; in series [7] it was 29.8%; in series [8], 26%; in [9] it was 53.7%. In addition, the Kcat(app) is 0.0075 s⁻¹ in series [4], 0.122 s⁻¹ in [5] and 0.15 s⁻¹ in [6].
Turning to `CC(Br)CCC[C@@H](C)[C@H]1CC[C@H]2[C@@H]3CC=C4C[C@@H](O)CC[C@]4(C)[C@H]3CC[C@]12C` (mixture of isomers), the outcome in series [1] and in [3] was Active. In addition, the Activity result in series [2] was “Active”; in [7], 67.3%; in [8], 65.1%; in [9], 107%. The Kcat(app) in series [4] is 0.0168 s⁻¹; in [5] it was 0.3037 s⁻¹; in series [6], 0.299 s⁻¹.
On to `CC(Br)CCC[C@@H](C)[C@H]1CC[C@H]2[C@@H]3CCC4=CC(=O)CC[C@]4(C)[C@H]3CC[C@]12C` (mixture of isomers), for which the result in [11] and in series [12] was Active.
For the molecule `CC(Cl)CCC[C@@H](C)[C@H]1CC[C@H]2[C@@H]3CCC4=CC(=O)CC[C@]4(C)[C@H]3CC[C@]12C` (mixture of isomers), the outcome in [11] and in series [12] was Active.
Consider `CCC(C)CCC[C@@H](C)[C@H]1CC[C@H]2[C@@H]3CCC4=CC(=O)CC[C@]4(C)[C@H]3CC[C@]12C` (mixture of isomers), for which the outcome in series [11] and in series [12] was Active.
For the molecule `CC(C)CCC[C@@H](C)[C@H]1CC[C@H]2[C@@H]3CCC4=CC(=O)CC[C@]4(C)[C@H]3CC[C@]12C` [4-CHOLESTEN 3-ONE], the result in [1], in series [3], in [11] and in series [12] was Active. The outcome in series [2] was Active.
On to `CC(C)CCC[C@@H](C)[C@H]1CC[C@H]2[C@@H]3CC=C4C[C@@H](O)CC[C@]4(C)[C@H]3CC[C@]12C` [CHOLESTEROL], for which the outcome in [1] and in [3] was Active. Besides, the outcome in series [2] was Active. Besides, the results for the Kcat(app) in series [4], in series [5] and in series [6] were 0.025 s⁻¹, 0.467 s⁻¹ and 0.278 s⁻¹, respectively.
With `CC(C)CCC[C@@H](C)[C@H]1CC[C@H]2[C@@H]3CC[C@@H]4C[C@@H](O)CC[C@]4(C)[C@H]3CC[C@]12C` [COPROSTANOL], the outcome in series [1] and in series [3] was Active. The Activity entry is “Active” in [2], 68.4% in [7], 50.9% in series [8] and 43.1% in [9]. Further, the results for the Kcat(app) in [4], in series [5] and in series [6] were 0.0172 s⁻¹, 0.2373 s⁻¹ and 0.12 s⁻¹, respectively.
Turning to `CC(C)=CCC[C@@H](C)[C@H]1CC[C@H]2[C@@H]3CC=C4C[C@@H](O)CC[C@]4(C)[C@H]3CC[C@]12C` [DESMOSTEROL], the result in [1] and in series [3] was Active. Further, the Activity entry was “Active” in series [2], 91.2% in [7], 47.5% in series [8] and 41.4% in [9]. The Kcat(app) was 0.0228 s⁻¹ in series [4], 0.2215 s⁻¹ in series [5] and 0.115 s⁻¹ in [6].
On to `CC(C)=CCC[C@@H](C)[C@H]1CC[C@@]2(C)C3=C(CC[C@]12C)[C@@]1(C)CC[C@H](O)C(C)(C)[C@@H]1CC3` [LANOSTEROL], for which the outcome in series [1] and in series [3] was Active. The Activity entry was “Active” in series [2], 37% in series [8] and 132% in series [9]. In addition, the “Kcat(app)” value in series [5] came to 0.1728 s⁻¹; in series [6], 0.368 s⁻¹.
